≈ marks a conversion by molar mass, not a printed value. Calls of active or inactive are those of the source. The rule behind the calls is not given here.
Assays:
[1] = system: Mycobacterium tuberculosis; assay: Antitubercular activity against Mycobacterium tuberculosis H37Rv in iron-deficient GAST medium after 10 to 14 days by broth dilution method; type: functional
How it was run: (§1)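 MIC99 by broth microdilution in quadruplicate in GAST, either iron-deficient or supplemented with 200 µM FeCl3. Compounds were added from DMSO stocks, with DMSO-treated controls. Inoculum was 10⁴-10⁵ cells/assay, incubation 37 °C for 10-14 days, and growth read as OD620. MIC99 is the lowest concentration completely inhibiting observable growth.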

Vero = assay: Cytotoxicity against african green money Vero cells after 48 hrs by MTT assay; type: cell-based; conditions: Chlorocebus sabaeus
[2] = target: T1, Salicyl-AMP ligase / salicyl-S-ArCP synthetase (Mycobacterium tuberculosis, UniProt P71716); assay: Inhibition of Mycobacterium tuberculosis recombinant MbtA expressed in Escherichia coli by ATP-PPi exchange assay; conditions: read-out: Ki(app)
T1 sequence (P71716 whole entry): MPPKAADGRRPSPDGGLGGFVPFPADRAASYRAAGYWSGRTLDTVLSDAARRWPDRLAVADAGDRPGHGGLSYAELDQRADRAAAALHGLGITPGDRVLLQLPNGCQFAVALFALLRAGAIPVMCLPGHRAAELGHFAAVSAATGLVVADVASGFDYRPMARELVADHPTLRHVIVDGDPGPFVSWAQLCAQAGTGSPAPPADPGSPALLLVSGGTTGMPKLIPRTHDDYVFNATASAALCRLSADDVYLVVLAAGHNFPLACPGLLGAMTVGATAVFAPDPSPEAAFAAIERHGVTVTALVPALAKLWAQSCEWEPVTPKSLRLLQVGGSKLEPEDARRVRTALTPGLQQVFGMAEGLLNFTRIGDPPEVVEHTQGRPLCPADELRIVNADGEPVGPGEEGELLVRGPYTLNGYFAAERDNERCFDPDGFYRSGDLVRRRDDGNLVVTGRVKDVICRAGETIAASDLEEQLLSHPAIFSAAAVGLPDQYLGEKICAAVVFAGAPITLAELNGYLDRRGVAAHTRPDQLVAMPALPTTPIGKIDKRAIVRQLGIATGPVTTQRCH

[3] = system: Mycobacterium tuberculosis; assay: Antitubercular activity against Mycobacterium tuberculosis H37Rv in iron-replete GAST medium after 10 to 14 days by broth dilution method; type: functional; how it was run: as §1
[4] = system: Mycobacterium tuberculosis; assay: Ratio of MIC99 for Mycobacterium tuberculosis H37Rv in iron-replete GAST medium to MIC99 for Mycobacterium tuberculosis H37Rv in iron-deficient GAST medium; type: functional
[5] = Therapeutic index, ratio of IC50 for african green money Vero cells to MIC99 for Mycobacterium tuberculosis H37Rv; type: cell-based; conditions: monkey
Oryctolagus cuniculus = organism: Oryctolagus cuniculus; assay: Inhibition of protein synthesis in T7 coupled rabbit reticulocyte system by luciferase based translation assay; type: functional

| Compound | MIC99 [1] [µM] | IC50 (Vero) [µM] | Ki [2] [µM] | MIC99 [3] [µM] | Ratio [4] | selectivity ratio [5] | Activity (Oryctolagus cuniculus) |
| --- | --- | --- | --- | --- | --- | --- | --- |
| CCNc1ncnc2c1ncn2[C@@H]1O[C@H](COS(=O)(=O)[N-]C(=O)c2ccccc2O)[C@@H](O)[C@H]1O.[Na+] | 0.39 | > 100 | 0.0044 | 1.56 | 4 | – | – |
| CCN(CC)CC.Nc1nc(I)nc2c1ncn2[C@@H]1O[C@H](COS(=O)(=O)NC(=O)c2ccccc2O)[C@@H](O)[C@H]1O | 0.19 | > 100 | 0.00303 | 3.12 | 16 | – | – |
| O=C(NS(=O)(=O)OC[C@H]1O[C@@H](n2cnc3c(NC4CCC4)ncnc32)[C@H](O)[C@@H]1O)c1ccccc1O | > 100 | > 100 | 0.124 | > 100 | – | – | – |
| CC(C)CNc1ncnc2c1ncn2[C@@H]1O[C@H](COS(=O)(=O)NC(=O)c2ccccc2O)[C@@H](O)[C@H]1O | > 100 | > 100 | 1.14 | > 100 | – | – | – |
| O=C(NS(=O)(=O)OC[C@H]1O[C@@H](n2cnc3c(NCc4ccccc4)ncnc32)[C@H](O)[C@@H]1O)c1ccccc1O | > 100 | > 100 | 8.26 | > 100 | – | – | – |
| Nc1nc(-c2ccccc2)nc2c1ncn2[C@@H]1O[C@H](COS(=O)(=O)NC(=O)c2ccccc2O)[C@@H](O)[C@H]1O | 0.049 (≈ 0.0266 µg/mL) | > 100 | – | 0.39 (≈ 0.212 µg/mL) | – | – | – |
| CN(C)c1ncnc2c1ncn2[C@@H]1O[C@H](COS(=O)(=O)NC(=O)c2ccccc2O)[C@@H](O)[C@H]1O | 50 (≈ 24.7 µg/mL) | > 100 | 0.38 | – | – | – | – |
| Nc1ncnc2c1nc(N)n2[C@@H]1O[C@H](COS(=O)(=O)NC(=O)c2ccccc2O)[C@@H](O)[C@H]1O | > 50 | > 100 | 183 | > 50 | – | – | – |
| CCN(CC)CC.Nc1nc(Nc2ccccc2)nc2c1ncn2[C@@H]1O[C@H](COS(=O)(=O)NC(=O)c2ccccc2O)[C@@H](O)[C@H]1O | 0.049 | > 100 | 0.00094 | 0.39 | 8 | > 2000 | – |
| CNc1ncnc2c1ncn2[C@@H]1O[C@H](COS(=O)(=O)[N-]C(=O)c2ccccc2O)[C@@H](O)[C@H]1O.[Na+] | 0.39 | > 100 | 0.0016 | 1.56 | 4 | – | – |
| Nc1nc(-c2ccccc2-c2ccccc2)nc2c1ncn2[C@@H]1O[C@H](COS(=O)(=O)NC(=O)c2ccccc2O)[C@@H](O)[C@H]1O | > 50 | > 100 | 0.047 | > 50 | – | – | – |
| CCCNc1ncnc2c1ncn2[C@@H]1O[C@H](COS(=O)(=O)NC(=O)c2ccccc2O)[C@@H](O)[C@H]1O.CCN(CC)CC | 0.39 | > 100 | 0.0035 | 1.56 | 4 | – | – |
| CCN(CC)CC.O=C(NS(=O)(=O)OC[C@H]1O[C@@H](n2cnc3c(NC4CC4)ncnc32)[C@H](O)[C@@H]1O)c1ccccc1O | 0.098 | > 100 | 0.00185 | 6.25 | 64 | – | – |
| Nc1nc(-c2cccc(-c3ccccc3)c2)nc2c1ncn2[C@@H]1O[C@H](COS(=O)(=O)NC(=O)c2ccccc2O)[C@@H](O)[C@H]1O | 25 (≈ 15.5 µg/mL) | > 100 | 0.0014 | > 50 | – | – | – |
| CC(C)Nc1ncnc2c1ncn2[C@@H]1O[C@H](COS(=O)(=O)[N-]C(=O)c2ccccc2O)[C@@H](O)[C@H]1O.[Na+] | 25 | > 100 | 0.007 | > 100 | >4 | – | – |
| CCN(CC)CC.Nc1nc(C#Cc2ccccc2)nc2c1ncn2[C@@H]1O[C@H](COS(=O)(=O)NC(=O)c2ccccc2O)[C@@H](O)[C@H]1O | 0.049 | > 100 | 0.0004 | 0.39 | 8 | > 2000 | – |
| [N-]=[N+]=Nc1nc2c(N)ncnc2n1[C@@H]1O[C@H](COS(=O)(=O)NC(=O)c2ccccc2O)[C@@H](O)[C@H]1O | > 50 | > 100 | 42.5 | > 50 | – | – | – |
| CCN(CC)CC.Nc1ncnc2c1ccn2[C@@H]1O[C@H](COS(=O)(=O)NC(=O)c2ccccc2O)[C@@H](O)[C@H]1O | 6.25 | > 100 | 0.0243 | 50 | 8 | – | – |
| O=C(NS(=O)(=O)OC[C@H]1O[C@@H](n2cnc3c(=O)[nH]cnc32)[C@H](O)[C@@H]1O)c1ccccc1O | > 100 | > 100 | 0.8 | > 100 | – | – | – |
| CCN(CC)CC.Nc1cccc2c1ccn2C1CC(COS(=O)(=O)NC(=O)c2ccccc2O)[C@@H](O)[C@H]1O (single isomer, unassigned) | 6.25 | > 100 | 0.0201 | 50 | 8 | – | – |
| O=C(NS(=O)(=O)OC[C@H]1O[C@@H](n2cnc3c(NC4CCCC4)ncnc32)[C@H](O)[C@@H]1O)c1ccccc1O | > 100 | > 100 | 9.41 | > 100 | – | – | – |
| Nc1ncnc2c1nc(Br)n2[C@@H]1O[C@H](COS(=O)(=O)NC(=O)c2ccccc2O)[C@@H](O)[C@H]1O | > 50 | > 100 | 2.05 | > 50 | – | – | – |
| Nc1nc(-c2ccc(-c3ccccc3)cc2)nc2c1ncn2[C@@H]1O[C@H](COS(=O)(=O)NC(=O)c2ccccc2O)[C@@H](O)[C@H]1O | 25 (≈ 15.5 µg/mL) | > 100 | 0.00099 | > 50 | – | – | – |
| Nc1ncnc2c1ncn2[C@@H]1O[C@H](COS(N)(=O)=O)[C@@H](O)[C@H]1O | – | – | – | – | – | – | Active |
